Laboratory results: ChEMBL document CHEMBL1123986, “Oral absorption of cephalosporin antibiotics. 2. Expanded structure-activity relationships of 7-(arylacetamido)-3-substituted cephalosporins” (1988)
Converted amounts (≈) assume the structure as drawn.

Columns and labels:
Haemophilus influenzae [1] = assay: (§1) Minimum inhibitory concentration against Haemophilus influenzae; type: functional
In short: (§2)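 Agar dilution MIC in μg/mL. […] Organisms not run are marked not tested.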

Escherichia coli = assay: Minimum inhibitory concentration against Escherichia coli; type: functional; in short: as §2
Streptococcus pneumoniae = assay: Minimum inhibitory concentration against Streptococcus pneumoniae; type: functional; in short: as §2
Salmonella typhi = assay: Minimum inhibitory concentration against Salmonella typhi; type: functional, Salmonella enterica subsp. enterica serovar Typhi; settings: Salmonella enterica
Klebsiella pneumoniae = assay: Minimum inhibitory concentration against Klebsiella pneumoniae; type: functional; in short: as §2
Streptococcus pyogenes = assay: Minimum inhibitory concentration against Streptococcus pyogenes; type: functional; in short: as §2
Haemophilus influenzae [2] = assay: as §1; type: functional; in short: as §2; remark: listed apart in the source
Klebsiella aerogenes = assay: Minimum inhibitory concentration against Enterobacter aerogenes; type: functional; in short: as §2
Staphylococcus aureus = assay: Minimum inhibitory concentration against Staphylococcus aureus; type: functional; in short: as §2

Compound	MIC (Haemophilus influenzae [1])	MIC (Escherichia coli)	MIC (Streptococcus pneumoniae)	MIC (Salmonella typhi)	MIC (Klebsiella pneumoniae)	MIC (Streptococcus pyogenes)	MIC (Haemophilus influenzae [2])	MIC (Klebsiella aerogenes)	MIC (Staphylococcus aureus)
O=C(Cc1csc2ccc(Cl)cc12)N[C@@H]1C(=O)N2C(C(=O)O)=C(Cl)CS[C@H]12	2 µg/mL (≈ 4.51 µM)	128 µg/mL (≈ 289 µM)	0.015 µg/mL (≈ 0.0338 µM)	128 µg/mL (≈ 289 µM)	64 µg/mL (≈ 144 µM)				
CO/N=C/c1ccc(OCC(=O)N[C@@H]2C(=O)N3C(C(=O)O)=C(Cl)CS[C@H]23)cc1	4 µg/mL (≈ 9.39 µM)	> 128 µg/mL	0.06 µg/mL (≈ 0.141 µM)	> 128 µg/mL	> 128 µg/mL	0.03 µg/mL (≈ 0.0704 µM)	1 µg/mL (≈ 2.35 µM)	> 128 µg/mL	0.25 µg/mL (≈ 0.587 µM)
O=C(COc1ccc([N+](=O)[O-])cc1)N[C@@H]1C(=O)N2C(C(=O)O)=C(Cl)CS[C@H]12	2 µg/mL (≈ 4.83 µM)	> 128 µg/mL	0.03 µg/mL (≈ 0.0725 µM)	> 128 µg/mL	> 128 µg/mL	0.015 µg/mL (≈ 0.0362 µM)	1 µg/mL (≈ 2.42 µM)	> 128 µg/mL	0.25 µg/mL (≈ 0.604 µM)
CC1=C(C(=O)O)N2C(=O)[C@@H](NC(=O)Cc3csc4ccccc34)[C@H]2SC1	32 µg/mL (≈ 82.4 µM)	> 128 µg/mL	1 µg/mL (≈ 2.57 µM)	> 128 µg/mL	> 128 µg/mL	0.5 µg/mL (≈ 1.29 µM)	1 µg/mL (≈ 2.57 µM)	> 128 µg/mL	1 µg/mL (≈ 2.57 µM)
O=C(Cc1ccccc1)N[C@@H]1C(=O)N2C(C(=O)O)=C(Cl)CS[C@H]12			0.125 µg/mL (≈ 0.354 µM)	4 µg/mL (≈ 11.3 µM)				128 µg/mL (≈ 363 µM)	
Nc1n[nH]c(SCC(=O)N[C@@H]2C(=O)N3C(C(=O)O)=C(Cl)CS[C@H]23)n1	4 µg/mL (≈ 10.2 µM)	16 µg/mL (≈ 40.9 µM)	2 µg/mL (≈ 5.12 µM)	8 µg/mL (≈ 20.5 µM)	8 µg/mL (≈ 20.5 µM)	1 µg/mL (≈ 2.56 µM)	2 µg/mL (≈ 5.12 µM)	> 128 µg/mL	4 µg/mL (≈ 10.2 µM)
COc1ccc(CC(=O)N[C@@H]2C(=O)N3C(C(=O)O)=C(Cl)CS[C@H]23)cc1	1 µg/mL (≈ 2.61 µM)	64 µg/mL (≈ 167 µM)	0.125 µg/mL (≈ 0.327 µM)	32 µg/mL (≈ 83.6 µM)	32 µg/mL (≈ 83.6 µM)	0.125 µg/mL (≈ 0.327 µM)	1 µg/mL (≈ 2.61 µM)	> 128 µg/mL	0.5 µg/mL (≈ 1.31 µM)
O=C(Cc1ccc(O)cc1)N[C@@H]1C(=O)N2C(C(=O)O)=C(Cl)CS[C@H]12			0.25 µg/mL (≈ 0.678 µM)	8 µg/mL (≈ 21.7 µM)					
COC1=C(C(=O)O)N2C(=O)[C@@H](NC(=O)Cc3noc(C(Cl)(Cl)Cl)n3)[C@H]2SC1	32 µg/mL (≈ 69.9 µM)	> 128 µg/mL	4 µg/mL (≈ 8.74 µM)	> 128 µg/mL	> 128 µg/mL	4 µg/mL (≈ 8.74 µM)	32 µg/mL (≈ 69.9 µM)	> 128 µg/mL	16 µg/mL (≈ 35 µM)
O=C(Cc1csc(-c2ccccc2)n1)N[C@@H]1C(=O)N2C(C(=O)O)=C(Cl)CS[C@H]12				> 128 µg/mL				> 128 µg/mL	
O=C(COc1ccccc1)N[C@@H]1C(=O)N2C(C(=O)O)=C(Cl)CS[C@H]12			0.125 µg/mL (≈ 0.339 µM)	64 µg/mL (≈ 174 µM)					
O=C(CSc1nccs1)N[C@@H]1C(=O)N2C(C(=O)O)=C(Cl)CS[C@H]12		32 µg/mL (≈ 81.7 µM)	0.5 µg/mL (≈ 1.28 µM)	16 µg/mL (≈ 40.8 µM)	16 µg/mL (≈ 40.8 µM)	0.25 µg/mL (≈ 0.638 µM)		> 128 µg/mL	1 µg/mL (≈ 2.55 µM)
O=C(Cc1noc(C(Cl)(Cl)Cl)n1)N[C@@H]1C(=O)N2C(C(=O)O)=CCS[C@H]12	32 µg/mL (≈ 74.8 µM)	32 µg/mL (≈ 74.8 µM)	2 µg/mL (≈ 4.68 µM)	16 µg/mL (≈ 37.4 µM)	32 µg/mL (≈ 74.8 µM)	2 µg/mL (≈ 4.68 µM)	16 µg/mL (≈ 37.4 µM)	128 µg/mL (≈ 299 µM)	2 µg/mL (≈ 4.68 µM)
O=C(Cc1ccc(F)cc1)N[C@@H]1C(=O)N2C(C(=O)O)=C(Cl)CS[C@H]12	4 µg/mL (≈ 10.8 µM)	32 µg/mL (≈ 86.3 µM)	0.125 µg/mL (≈ 0.337 µM)	16 µg/mL (≈ 43.2 µM)	32 µg/mL (≈ 86.3 µM)	0.06 µg/mL (≈ 0.162 µM)	1 µg/mL (≈ 2.7 µM)	> 128 µg/mL	0.5 µg/mL (≈ 1.35 µM)
Nc1ccc(CC(=O)N[C@@H]2C(=O)N3C(C(=O)O)=C(Cl)CS[C@H]23)cc1	1 µg/mL (≈ 2.72 µM)	16 µg/mL (≈ 43.5 µM)	0.125 µg/mL (≈ 0.34 µM)	2 µg/mL (≈ 5.44 µM)	2 µg/mL (≈ 5.44 µM)	0.06 µg/mL (≈ 0.163 µM)	0.5 µg/mL (≈ 1.36 µM)	128 µg/mL (≈ 348 µM)	0.5 µg/mL (≈ 1.36 µM)
O=C(COc1ccc(Cl)cc1)N[C@@H]1C(=O)N2C(C(=O)O)=C(Cl)CS[C@H]12	1 µg/mL (≈ 2.48 µM)	> 128 µg/mL	0.03 µg/mL (≈ 0.0744 µM)	> 128 µg/mL	> 128 µg/mL	0.03 µg/mL (≈ 0.0744 µM)	1 µg/mL (≈ 2.48 µM)	> 128 µg/mL	0.125 µg/mL (≈ 0.31 µM)
COc1ccc(OCC(=O)N[C@@H]2C(=O)N3C(C(=O)O)=C(Cl)CS[C@H]23)cc1	2 µg/mL (≈ 5.01 µM)	> 128 µg/mL	0.125 µg/mL (≈ 0.313 µM)	> 128 µg/mL	> 128 µg/mL	0.06 µg/mL (≈ 0.15 µM)	2 µg/mL (≈ 5.01 µM)	> 128 µg/mL	0.25 µg/mL (≈ 0.627 µM)
O=C(CSc1nc[nH]n1)N[C@@H]1C(=O)N2C(C(=O)O)=C(Cl)CS[C@H]12	4 µg/mL (≈ 10.6 µM)	16 µg/mL (≈ 42.6 µM)	2 µg/mL (≈ 5.32 µM)	16 µg/mL (≈ 42.6 µM)	16 µg/mL (≈ 42.6 µM)	0.5 µg/mL (≈ 1.33 µM)	4 µg/mL (≈ 10.6 µM)	> 128 µg/mL	4 µg/mL (≈ 10.6 µM)
COc1ccccc1CC(=O)N[C@@H]1C(=O)N2C(C(=O)O)=C(Cl)CS[C@H]12	2 µg/mL (≈ 5.22 µM)	> 128 µg/mL	1 µg/mL (≈ 2.61 µM)	> 128 µg/mL	> 128 µg/mL	1 µg/mL (≈ 2.61 µM)	1 µg/mL (≈ 2.61 µM)	> 128 µg/mL	1 µg/mL (≈ 2.61 µM)
O=C(Cc1ccc(Cl)cc1)N[C@@H]1C(=O)N2C(C(=O)O)=C(Cl)CS[C@H]12	1 µg/mL (≈ 2.58 µM)	64 µg/mL (≈ 165 µM)	0.125 µg/mL (≈ 0.323 µM)	64 µg/mL (≈ 165 µM)	128 µg/mL (≈ 331 µM)	0.06 µg/mL (≈ 0.155 µM)	0.5 µg/mL (≈ 1.29 µM)	> 128 µg/mL	0.25 µg/mL (≈ 0.646 µM)
Cc1nc(CC(=O)N[C@@H]2C(=O)N3C(C(=O)O)=C(Cl)CS[C@H]23)c(-c2ccccc2)s1	32 µg/mL (≈ 71.1 µM)	> 128 µg/mL	0.06 µg/mL (≈ 0.133 µM)	> 128 µg/mL	> 128 µg/mL	0.015 µg/mL (≈ 0.0333 µM)	32 µg/mL (≈ 71.1 µM)	> 128 µg/mL	0.125 µg/mL (≈ 0.278 µM)
O=C(Cc1csc2ccc(Cl)cc12)N[C@@H]1C(=O)N2C(C(=O)O)=CCS[C@H]12		128 µg/mL (≈ 313 µM)		> 128 µg/mL	128 µg/mL (≈ 313 µM)	0.03 µg/mL (≈ 0.0734 µM)			0.125 µg/mL (≈ 0.306 µM)
O=C(Cc1noc(C(Cl)(Cl)Cl)n1)N[C@@H]1C(=O)N2C(C(=O)O)=C(Cl)CS[C@H]12	4 µg/mL (≈ 8.66 µM)	64 µg/mL (≈ 138 µM)	0.5 µg/mL (≈ 1.08 µM)	16 µg/mL (≈ 34.6 µM)	16 µg/mL (≈ 34.6 µM)	0.25 µg/mL (≈ 0.541 µM)	4 µg/mL (≈ 8.66 µM)	> 128 µg/mL	2 µg/mL (≈ 4.33 µM)
COc1ccc(CC(=O)N[C@@H]2C(=O)N3C(C(=O)O)=C(Cl)CS[C@H]23)cc1OC	1 µg/mL (≈ 2.42 µM)	128 µg/mL (≈ 310 µM)	0.06 µg/mL (≈ 0.145 µM)	128 µg/mL (≈ 310 µM)	128 µg/mL (≈ 310 µM)	0.3 µg/mL (≈ 0.727 µM)	0.5 µg/mL (≈ 1.21 µM)	> 128 µg/mL	0.25 µg/mL (≈ 0.606 µM)
O=Cc1ccc(OCC(=O)N[C@@H]2C(=O)N3C(C(=O)O)=C(Cl)CS[C@H]23)cc1	2 µg/mL (≈ 5.04 µM)	> 128 µg/mL	0.03 µg/mL (≈ 0.0756 µM)	> 128 µg/mL	> 128 µg/mL	0.015 µg/mL (≈ 0.0378 µM)	1 µg/mL (≈ 2.52 µM)	> 128 µg/mL	0.25 µg/mL (≈ 0.63 µM)
